Data set [1] deals with Staphylococcus epidermidis. The data set can be described thus: Antibacterial activity against biofilm negative Staphylococcus epidermidis ATCC 12228 by double-dilution technique. It counts as functional. In a few lines: (§1)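 MIC measured against each bacterial strain using a double-dilution series of each compound. Every determination was run in duplicate or triplicate.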

A short description of data set [2]: Drug metabolism assessed as aminoglycoside 2'-N-acetyltransferase Ic (unknown origin)-mediated conversion at 100 uM by micro plate reader analysis relative to tobramycin. It counts as ADME. A digest of the protocol: (§2)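 Ellman assay: CoASH release coupled to DTNB (2 mM), read at 412 nm every 30 s for 1 h at 25 °C. Compound at 100 μM. Conditions by enzyme: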
Data set [3] is described as follows: Drug metabolism assessed as enhanced intracellular survival protein (unknown origin)-mediated conversion at 100 uM by micro plate reader analysis relative to tobramycin. It counts as ADME. A digest of the protocol: as §2
Data set [4] has as its system Escherichia coli. The data set can be described thus: Antibacterial activity against Escherichia coli MC1061 by double-dilution technique. Type of data set: functional. In a few lines:
(§3)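 Double-dilution series of each compound against each strain, reported as MIC. Runs done in duplicate or triplicate.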

Data set [5] relates to Haemophilus influenzae. The data set can be described thus: Antibacterial activity against Haemophilus influenzae ATCC 51907 by double-dilution technique. It counts as functional. In a few lines:
as §1

For data set [6], the system named is Escherichia coli. As to the kind of experiment: Inhibition of protein synthesis in Escherichia coli S30 extracts after 90 mins by coupled transcription/translation assay. It counts as functional. Particulars: 1.5 h. In a few lines: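 E. coli extract coupled transcription/translation with luciferase reporter. Reactions with varying compound concentrations ran 90 min at 37 °C, were chilled on ice, then diluted in Tris-phosphate pH 7.8 buffer containing DTT, glycerol, Triton X-100 and BSA. Luminescence was read immediately after adding luciferase reagent. IC50 came from concentration-response fits of at least two independent experiments.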

The test system of data set [7] is Bacillus subtilis. As to the kind of experiment: Antibacterial activity against Bacillus subtilis 168 harboring AAC(6')/APH(2'')-pRB374 by double-dilution technique. It counts as functional.
Data set [8] concerns Mycolicibacterium smegmatis. As to the kind of experiment: Antibacterial activity against Mycobacterium smegmatis str. MC2 155 by double-dilution technique. Type of data set: functional.
For data set [9], the system named is Bacillus cereus. As to the kind of experiment: Antibacterial activity against Bacillus cereus ATCC 11778 by double-dilution technique. Type of data set: functional. In a few lines:
as §1

In data set [10] the test system is Listeria monocytogenes. The data set can be described thus: Antibacterial activity against Listeria monocytogenes ATCC 19115 by double-dilution technique. It counts as functional. A digest of the protocol:
as §3

Data set [11] concerns Streptococcus pyogenes. The data set can be described thus: Antibacterial activity against Streptococcus pyogenes Serotype M12 MGAS9429 by double-dilution technique. Type of data set: functional. A digest of the protocol:
as §1

The test system of data set [12] is Staphylococcus aureus. The data set can be described thus: Antibacterial activity against Staphylococcus aureus expressing NorA by double-dilution technique. It counts as functional. A digest of the protocol: as §3
In data set [13] the test system is Bacillus anthracis. As to the kind of experiment: Antibacterial activity against Bacillus anthracis 34F2 Sterne by double-dilution technique. It counts as functional. A digest of the protocol: as §3
The nature of data set [14]: Drug metabolism assessed as aminoglycoside 3-N-acetyltransferase AAC(3)-IV (unknown origin)-mediated conversion at 100 uM by micro plate reader analysis relative to tobramycin. It counts as ADME. In a few lines: as §2
Data set [15] relates to Bacillus subtilis. As to the kind of experiment: Antibacterial activity against Bacillus subtilis 168 by double-dilution technique. Type of data set: functional. In a few lines:
as §3

Data set [16] has as its system Staphylococcus aureus. The data set can be described thus: Antibacterial activity against Staphylococcus aureus ATCC 29213 by double-dilution technique. Type of data set: functional. In a few lines:
as §3

Structures are written as SMILES. Values after ≈ are worked out from the molar mass of the structure shown.

Regarding `CCC[C@@H]1C[C@@H](C(=O)NC([C@H]2O[C@H](SC)[C@H](O)[C@@H](O)[C@H]2O)[C@@H](C)SCCOCCSSCCOCCSC[C@H]2O[C@@H](O[C@@H]3[C@@H](O)[C@H](O[C@H]4O[C@H](CN)[C@@H](O)C[C@H]4N)[C@@H](N)C[C@H]3N)C(O)[C@@H](N)[C@@H]2O)N(C)C1` (single isomer, unassigned), the MIC in data set [1] turned out to be 2 µg/mL (≈ 1.8 µM); in data set [4], 4.7 µg/mL (≈ 4.22 µM); in data set [5], 75 µg/mL (≈ 67.4 µM); in [7] it was 150 µg/mL (≈ 135 µM); in data set [8], 4.7 µg/mL (≈ 4.22 µM); in data set [9] it was 9.4 µg/mL (≈ 8.45 µM). Also, the MIC in data set [10] is 18.8 µg/mL (≈ 16.9 µM); in [11], 64 µg/mL (≈ 57.5 µM); in data set [12] it was 4.7 µg/mL (≈ 4.22 µM); in data set [13], 2.3 µg/mL (≈ 2.07 µM); in [15], 1.2 µg/mL (≈ 1.08 µM); in data set [16], 2.3 µg/mL (≈ 2.07 µM). Also, the “fold change (FC)” value worked out at 1.6 in data set [2], 2.6 in [3] and 1.4 in [14]. Moreover, in data set [6], the IC50 came to 980 nM.

Regarding `NC[C@H]1O[C@H](O[C@H]2[C@H](O)[C@@H](O[C@@H]3O[C@H](CSCCOCCSSCCOCCSC[C@H]4O[C@@H](O[C@@H]5[C@@H](O)[C@H](O[C@H]6O[C@H](CN)[C@@H](O)C[C@H]6N)[C@@H](N)C[C@H]5N)[C@H](O)[C@@H](N)[C@@H]4O)[C@@H](O)[C@H](N)[C@H]3O)[C@H](N)C[C@@H]2N)[C@H](N)C[C@@H]1O`, the MIC in [1] turned out to be 16 µg/mL (≈ 13.6 µM); in data set [4], 18.8 µg/mL (≈ 16 µM); in data set [5] it was 9.4 µg/mL (≈ 8.01 µM); in [7], 37.5 µg/mL (≈ 32 µM); in [8], 2.3 µg/mL (≈ 1.96 µM); in [9], 75 µg/mL (≈ 63.9 µM). The MIC amounted to 37.5 µg/mL (≈ 32 µM) in data set [10]; 64 µg/mL (≈ 54.5 µM) in data set [11]; 9.4 µg/mL (≈ 8.01 µM) in [12]; 37.5 µg/mL (≈ 32 µM) in data set [13]; 0.6 µg/mL (≈ 0.511 µM) in data set [15]; 37.5 µg/mL (≈ 32 µM) in [16]. Also, the results for the “fold change (FC)” value in data set [2], in data set [3] and in data set [14] were 2.4, 4.1 and 2, respectively. In [6], this compound registered a 50% inhibitory concentration (IC50) of 270 nM.

Turning to `NC[C@H]1O[C@H](O[C@H]2[C@H](O)[C@@H](O[C@@H]3O[C@H](CSCCOCCSSCCOCCSCC(=O)N[C@H](CO)[C@H](O)c4ccc([N+](=O)[O-])cc4)[C@@H](O)[C@H](N)[C@H]3O)[C@H](N)C[C@@H]2N)[C@H](N)C[C@@H]1O`, the MIC in data set [1] was determined as 16 µg/mL (≈ 16.4 µM); in data set [4] it was 4.7 µg/mL (≈ 4.81 µM); in [5], 37.5 µg/mL (≈ 38.4 µM); in data set [7], 150 µg/mL (≈ 154 µM); in [8] it was 4.7 µg/mL (≈ 4.81 µM); in data set [9], 150 µg/mL (≈ 154 µM). Besides, the MIC in data set [10] was 18.8 µg/mL (≈ 19.3 µM); in data set [11], 16 µg/mL (≈ 16.4 µM); in [12] it was 9.4 µg/mL (≈ 9.63 µM); in data set [13], 75 µg/mL (≈ 76.8 µM); in data set [15], 4.7 µg/mL (≈ 4.81 µM); in data set [16] it was 150 µg/mL (≈ 154 µM). Further, the “fold change (FC)” value in data set [2] is on record as 1.6; in [3], 2.6; in [14] it was 1.4. The compound also yielded an IC50 in data set [6] of 1000 nM.

What is called IC50 is the point on the concentration scale where inhibition reaches its midpoint. A low value points to greater potency in that assay.

Values taken from ChEMBL document CHEMBL2417431, “Synthesis and evaluation of hetero- and homodimers of ribosome-targeting antibiotics: antimicrobial activity, in vitro inhibition of translation, and drug resistance” (J Med Chem, 2013).
